Test results reported in ChEMBL document CHEMBL3856209, “Novel pyrazolopyridine derivatives as potential angiogenesis inhibitors: Synthesis, biological evaluation and transcriptome-based mechanistic analysis” (Eur J Med Chem, 2016).
Active and inactive are the calls of the source.

Experiments:
HUVEC [1] = test: Effect on CENPA gene expression in serum-starved HUVEC after 6 hrs by microarray analysis relative to control; format: functional, Homo sapiens
Outline: (§1)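 Serum-starved confluent HUVEC treated with 2 μM compound or DMSO in 2.5% FBS for 6 h or 24 h; RNA hybridized to Illumina Human-HT12 arrays. Data background-corrected, vst-transformed and rsn-normalized. Differential probes called by moderated paired t-test (limma) at p < 0.05 and log2 fold change >|0.5| vs DMSO.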

HUVEC [2] = test: Effect on CKS1B gene expression in serum-starved HUVEC after 6 hrs by microarray analysis relative to control; format: functional, Homo sapiens; outline: as §1
HUVEC [3] = test: Effect on CKS2 gene expression in serum-starved HUVEC after 6 hrs by microarray analysis relative to control; format: functional, Homo sapiens
Outline: (§2)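 Confluent, serum-starved HUVEC (pooled from 3–5 donors, passage ≤4) treated with 2 μM compound or vehicle with 2.5% FBS for 6 h or 24 h. Total RNA hybridized to Illumina Human-HT12 arrays. Data were background-corrected, vst-transformed and rsn-normalized. Hits called by moderated paired t-test versus DMSO-treated cells, p < 0.05 and log2 fold change >|0.5|.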

HUVEC [4] = test: Effect on MBNL2 gene expression in serum-starved HUVEC after 24 hrs by microarray analysis relative to control; format: functional, Homo sapiens
Outline: (§3)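 Serum-starved confluent HUVEC (pooled from 3–5 donors, passage ≤4) were treated with 2 μM compound or vehicle in 2.5% FBS for 6 h or 24 h, and total RNA was isolated. Hybridization was on Illumina Human-HT12. Data were processed with bgAdjust, vst and rsn normalization. Changes versus DMSO were called by moderated paired t-test at p < 0.05 and |log2 fold change| > 0.5.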

HUVEC [5] = test: Effect on PNISR gene expression in serum-starved HUVEC after 6 hrs by microarray analysis relative to control; format: functional, Homo sapiens; outline: as §3
HUVEC [6] = test: Effect on SIVA1 gene expression in serum-starved HUVEC after 24 hrs by microarray analysis relative to control; format: functional, Homo sapiens
HUVEC [7] = test: Effect on ANTXR1 gene expression in serum-starved HUVEC after 6 hrs by microarray analysis relative to control; format: functional, Homo sapiens; outline: as §1
HUVEC [8] = test: Effect on BHLHE40 gene expression in serum-starved HUVEC after 6 hrs by microarray analysis relative to control; format: functional, Homo sapiens; outline: as §1
HUVEC [9] = test: Effect on CYBA gene expression in serum-starved HUVEC after 6 hrs by microarray analysis relative to control; format: functional, Homo sapiens
Outline: (§4)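 Confluent serum-starved HUVEC (primary, pooled from 3–5 donors, passage ≤4) treated with 2 μM compound or DMSO vehicle in 2.5% FBS for 6 h or 24 h. Total RNA hybridized to Illumina Human-HT12 arrays, background-corrected, vst-transformed and rsn-normalized. Differential expression versus DMSO by moderated paired t-test (p < 0.05, |log2 fold change| > 0.5).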

HUVEC [10] = test: Effect on DBI gene expression in serum-starved HUVEC after 6 hrs by microarray analysis relative to control; format: functional, Homo sapiens
Outline: (§5)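 Serum-starved confluent HUVEC (primary, pooled from 3–5 donors, passage ≤4) treated with 2 μM test compound or DMSO vehicle (working dilutions ≤0.1% v/v) in presence of 2.5% FBS for 6 h or 24 h; total RNA hybridized to Illumina Human-HT12 arrays; background correction, vst, rsn normalization; moderated paired t-test versus DMSO, thresholds p < 0.05 and log2 fold change >|0.5|.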

HUVEC [11] = test: Effect on DKK1 gene expression in serum-starved HUVEC after 6 hrs by microarray analysis relative to control; format: functional, Homo sapiens; outline: as §4
HUVEC [12] = test: Effect on GRPEL2 gene expression in serum-starved HUVEC after 6 hrs by microarray analysis relative to control; format: functional, Homo sapiens; outline: as §2
HUVEC [13] = test: Effect on HLA-DRA gene expression in serum-starved HUVEC after 6 hrs by microarray analysis relative to control; format: functional, Homo sapiens
HUVEC [14] = test: Effect on ITGB2 gene expression in serum-starved HUVEC after 6 hrs by microarray analysis relative to control; format: functional, Homo sapiens
HUVEC [15] = test: Effect on KCNAB1 gene expression in serum-starved HUVEC after 6 hrs by microarray analysis relative to control; format: functional, Homo sapiens; outline: as §2
HUVEC [16] = test: Effect on KRT7 gene expression in serum-starved HUVEC after 6 hrs by microarray analysis relative to control; format: functional, Homo sapiens
HUVEC [17] = test: Effect on RNU1-28P gene expression in serum-starved HUVEC after 6 hrs by microarray analysis relative to control; format: functional, Homo sapiens
HUVEC [18] = test: Effect on SPDL1 gene expression in serum-starved HUVEC after 6 hrs by microarray analysis relative to control; format: functional, Homo sapiens
HUVEC [19] = test: Effect on TM7SF2 gene expression in serum-starved HUVEC after 6 hrs by microarray analysis relative to control; format: functional, Homo sapiens
HUVEC [20] = test: Effect on ZMAT3 gene expression in serum-starved HUVEC after 6 hrs by microarray analysis relative to control; format: functional, Homo sapiens
HUVEC [21] = test: Effect on AURKA gene expression in serum-starved HUVEC after 24 hrs by microarray analysis relative to control; format: functional, Homo sapiens; outline: as §4
HUVEC [22] = test: Effect on CDK1 gene expression in serum-starved HUVEC after 24 hrs by microarray analysis relative to control; format: functional, Homo sapiens; outline: as §1
HUVEC [23] = test: Effect on CENPF gene expression in serum-starved HUVEC after 24 hrs by microarray analysis relative to control; format: functional, Homo sapiens; outline: as §5
HUVEC [24] = test: Effect on COL4A3BP gene expression in serum-starved HUVEC after 24 hrs by microarray analysis relative to control; format: functional, Homo sapiens; outline: as §4
HUVEC [25] = test: Effect on DKK1 gene expression in serum-starved HUVEC after 24 hrs by microarray analysis relative to control; format: functional, Homo sapiens; outline: as §4
HUVEC [26] = test: Effect on EIF3CL gene expression in serum-starved HUVEC after 24 hrs by microarray analysis relative to control; format: functional, Homo sapiens; outline: as §4
HUVEC [27] = test: Effect on FDPS gene expression in serum-starved HUVEC after 24 hrs by microarray analysis relative to control; format: functional, Homo sapiens; outline: as §2
HUVEC [28] = test: Effect on KIF4A gene expression in serum-starved HUVEC after 24 hrs by microarray analysis relative to control; format: functional, Homo sapiens; outline: as §3
HUVEC [29] = test: Effect on PALD1 gene expression in serum-starved HUVEC after 24 hrs by microarray analysis relative to control; format: functional, Homo sapiens; outline: as §3
HUVEC [30] = test: Effect on PCYT2 gene expression in serum-starved HUVEC after 24 hrs by microarray analysis relative to control; format: functional, Homo sapiens
HUVEC [31] = test: Effect on RNA5S9 gene expression in serum-starved HUVEC after 24 hrs by microarray analysis relative to control; format: functional, Homo sapiens
HUVEC [32] = test: Effect on SERPINB2 gene expression in serum-starved HUVEC after 24 hrs by microarray analysis relative to control; format: functional, Homo sapiens
HUVEC [33] = test: Effect on TM4SF18 gene expression in serum-starved HUVEC after 24 hrs by microarray analysis relative to control; format: functional, Homo sapiens
[34] = Downregulation of CCNA2 gene expression in serum-starved HUVEC at 2 uM after 24 hrs by qRT-PCR analysis; format: functional, cell-based; conditions: Homo sapiens
Outline: (§6)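 Serum-starved confluent HUVEC treated with 2 μM compound or vehicle in 2.5% FBS for 24 h. Total RNA isolated and qRT-PCR run in triplicate (95 °C 5 min; 40 cycles of 95 °C 5 s, 58 °C 20 s, 72 °C 5 s), normalized to RPS18S. Fold change vs control, n = 3.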

[35] = Downregulation of HMOX1 gene expression in serum-starved HUVEC at 2 uM after 24 hrs by qRT-PCR analysis; format: functional, cell-based; conditions: Homo sapiens; outline: as §6

SMILES: COc1ccc(Cn2nc(-c3ccccc3)c3cc(Cl)nc(N4CCNCC4)c32)cc1
- fold change (FC) (HUVEC [1]): 0.0058
- log2FC (HUVEC [2]): -0.0514
- log2FC (HUVEC [3]): 0.2477
- log2FC (HUVEC [4]): 0.526
- log2FC (HUVEC [5]): 0.5127
- log2FC (HUVEC [6]): -0.5225

SMILES: COc1ccc(Cn2nc(-c3ccccc3)c3cc(Nc4ccc(N5CCN(C)CC5)cc4)nc(N4CCN(C)CC4)c32)cc1
- fold change (FC) (HUVEC [7]): 0.1452
- fold change (FC) (HUVEC [8]): 0.7182
- fold change (FC) (HUVEC [9]): 0.1437
- fold change (FC) (HUVEC [10]): 0.0722
- fold change (FC) (HUVEC [11]): 0.1994
- fold change (FC) (HUVEC [12]): 0.2207
- fold change (FC) (HUVEC [13]): 0.8911
- fold change (FC) (HUVEC [14]): 1.3289
- fold change (FC) (HUVEC [15]): 0.0717
- fold change (FC) (HUVEC [16]): 0.2295
- log2FC (HUVEC [17]): -0.7994
- log2FC (HUVEC [18]): 0.1139
- log2FC (HUVEC [19]): 0.343
- log2FC (HUVEC [20]): 0.5844
- fold change (FC) (HUVEC [21]): -0.6725
- log2FC (HUVEC [22]): -0.5092
- fold change (FC) (HUVEC [23]): -0.7151
- fold change (FC) (HUVEC [24]): -0.1456
- fold change (FC) (HUVEC [25]): -0.6899
- fold change (FC) (HUVEC [26]): -0.1982
- log2FC (HUVEC [27]): 0.8398
- log2FC (HUVEC [28]): -0.5756
- log2FC (HUVEC [29]): 0.5892
- log2FC (HUVEC [30]): 0.5377
- log2FC (HUVEC [31]): 0.0013
- log2FC (HUVEC [32]): -0.6601
- log2FC (HUVEC [33]): 0.5978
- Activity [34]: Active
- Activity [35]: Active
